How the values were obtained:
[1] = Drug excretion in SCID mouse xenografted with human HT-29 cells at 0.37 MBq/mouse, iv measured at 4 hrs using 177Lu labelled compound by gamma counter analysis; assay type: ADME, organism-based; settings: in vivo
Method in brief: (§1)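 Female SCID mice bearing s.c. flank HT-29 xenografts (5 × 10^6 cells in Matrigel, ~80 mm3). Given 10 μCi (0.37 MBq) 177Lu conjugate i.v. by tail vein; groups sacrificed at 4, 24, 72 h. Tissues weighed and gamma-counted as %ID/g, excretion as %ID; n = 5, mean ± SD. Blocking arms: colchicine 1 mg/kg i.p. beforehand, or D-lysine 40 mg/kg co-injected.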

[2] = Drug uptake in blood of SCID mouse xenografted with human HT-29 cells at 0.37 MBq/mouse, iv measured at 4 hrs using 177Lu labelled compound by gamma counter analysis; assay type: ADME, organism-based; settings: in vivo; method in brief: as §1
[3] = Drug uptake in lung of SCID mouse xenografted with human HT-29 cells at 0.37 MBq/mouse, iv measured at 4 hrs using 177Lu labelled compound by gamma counter analysis; assay type: ADME, organism-based; settings: in vivo
Method in brief: (§2)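 Female SCID mice (5 weeks) bore s.c. flank xenografts of HT-29 cells (5 × 10^6 in Matrigel), used at about 80 mm3 (two weeks) and randomized. Each mouse received 10 μCi (0.37 MBq) of HPLC-purified 177Lu-conjugate via tail vein. Tissues were excised, weighed and gamma-counted, expressed as %ID/g; mean ± SD, n = 5.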

[4] = Drug uptake in pancreas of SCID mouse xenografted with human HT-29 cells at 0.37 MBq/mouse, iv measured at 4 hrs using 177Lu labelled compound by gamma counter analysis; assay type: ADME, organism-based; settings: in vivo; method in brief: as §2
[5] = Drug uptake in small intestine of SCID mouse xenografted with human HT-29 cells at 0.37 MBq/mouse, iv measured at 4 hrs using 177Lu labelled compound by gamma counter analysis; assay type: ADME, organism-based; settings: in vivo; method in brief: as §2
[6] = Drug uptake in large intestine of SCID mouse xenografted with human HT-29 cells at 0.37 MBq/mouse, iv measured at 4 hrs using 177Lu labelled compound by gamma counter analysis; assay type: ADME, organism-based; settings: in vivo; method in brief: as §2
[7] = Drug uptake in kidney of SCID mouse xenografted with human HT-29 cells at 0.37 MBq/mouse, iv measured at 4 hrs using 177Lu labelled compound by gamma counter analysis; assay type: ADME, organism-based; settings: in vivo; method in brief: as §2
[8] = Drug uptake in muscle of SCID mouse xenografted with human HT-29 cells at 0.37 MBq/mouse, iv measured at 4 hrs using 177Lu labelled compound by gamma counter analysis; assay type: ADME, organism-based, Muscle tissue; settings: in vivo; method in brief: as §2
[9] = Drug uptake in bone of SCID mouse xenografted with human HT-29 cells at 0.37 MBq/mouse, iv measured at 4 hrs using 177Lu labelled compound by gamma counter analysis; assay type: ADME, organism-based, Bone element; settings: in vivo; method in brief: as §2
[10] = Drug uptake in heart of SCID mouse xenografted with human HT-29 cells at 0.37 MBq/mouse, iv measured at 24 hrs using 177Lu labelled compound by gamma counter analysis; assay type: ADME, organism-based; settings: in vivo; method in brief: as §2
[11] = Drug uptake in brain of SCID mouse xenografted with human HT-29 cells at 0.37 MBq/mouse, iv measured at 4 hrs using 177Lu labelled compound by gamma counter analysis; assay type: ADME, organism-based; settings: in vivo; method in brief: as §2
[12] = Drug uptake in pancreas of SCID mouse xenografted with human HT-29 cells at 0.37 MBq/mouse, iv measured at 24 hrs using 177Lu labelled compound by gamma counter analysis; assay type: ADME, organism-based; settings: in vivo; method in brief: as §2
[13] = Drug uptake in liver of SCID mouse xenografted with human HT-29 cells at 0.37 MBq/mouse, iv measured at 24 hrs using 177Lu labelled compound by gamma counter analysis; assay type: ADME, organism-based; settings: in vivo; method in brief: as §2
[14] = Drug uptake in SCID mouse xenografted with human HT-29 cells assessed as tumour retention level at 0.37 MBq/mouse, iv measured at 4 hrs using 177Lu labelled compound by gamma counter analysis; assay type: ADME, organism-based; settings: in vivo; method in brief: as §1
[15] = Drug uptake in stomach of SCID mouse xenografted with human HT-29 cells at 0.37 MBq/mouse, iv measured at 24 hrs using 177Lu labelled compound by gamma counter analysis; assay type: ADME, organism-based; settings: in vivo
Method in brief: (§3)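 Female SCID mice (5 weeks old) received s.c. flank HT-29 cells (5 × 10^6 in Matrigel). At ~80 mm3, two weeks later, mice were randomized and given 10 μCi (0.37 MBq) of purified 177Lu conjugate i.v. by tail vein. Mice were killed at 4, 24 or 72 h. Tissues were weighed and gamma counted as %ID/g, mean ± SD, n = 5. Tumor-to-tissue ratios were calculated.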

[16] = Drug uptake in spleen of SCID mouse xenografted with human HT-29 cells at 0.37 MBq/mouse, iv measured at 24 hrs using 177Lu labelled compound by gamma counter analysis; assay type: ADME, organism-based; settings: in vivo; method in brief: as §3
[17] = Drug uptake in bone of SCID mouse xenografted with human HT-29 cells at 0.37 MBq/mouse, iv measured at 24 hrs using 177Lu labelled compound by gamma counter analysis; assay type: ADME, organism-based, Bone element; settings: in vivo; method in brief: as §1
[18] = Drug excretion in SCID mouse xenografted with human HT-29 cells at 0.37 MBq/mouse, iv measured at 24 hrs using 177Lu labelled compound by gamma counter analysis; assay type: ADME, organism-based; settings: in vivo; method in brief: as §1
[19] = Drug uptake in liver of SCID mouse xenografted with human HT-29 cells at 0.37 MBq/mouse, iv measured at 72 hrs using 177Lu labelled compound by gamma counter analysis; assay type: ADME, organism-based; settings: in vivo; method in brief: as §2
[20] = Drug uptake in stomach of SCID mouse xenografted with human HT-29 cells at 0.37 MBq/mouse, iv measured at 72 hrs using 177Lu labelled compound by gamma counter analysis; assay type: ADME, organism-based; settings: in vivo; method in brief: as §3
[21] = Drug uptake in spleen of SCID mouse xenografted with human HT-29 cells at 0.37 MBq/mouse, iv measured at 72 hrs using 177Lu labelled compound by gamma counter analysis; assay type: ADME, organism-based; settings: in vivo; method in brief: as §3
[22] = Drug uptake in small intestine of SCID mouse xenografted with human HT-29 cells at 0.37 MBq/mouse, iv measured at 72 hrs using 177Lu labelled compound by gamma counter analysis; assay type: ADME, organism-based; settings: in vivo; method in brief: as §2
[23] = Drug uptake in large intestine of SCID mouse xenografted with human HT-29 cells at 0.37 MBq/mouse, iv measured at 72 hrs using 177Lu labelled compound by gamma counter analysis; assay type: ADME, organism-based; settings: in vivo; method in brief: as §2
[24] = Drug uptake in kidney of SCID mouse xenografted with human HT-29 cells at 0.37 MBq/mouse, iv measured at 72 hrs using 177Lu labelled compound by gamma counter analysis; assay type: ADME, organism-based; settings: in vivo; method in brief: as §2
[25] = Drug uptake in muscle of SCID mouse xenografted with human HT-29 cells at 0.37 MBq/mouse, iv measured at 72 hrs using 177Lu labelled compound by gamma counter analysis; assay type: ADME, organism-based, Muscle tissue; settings: in vivo; method in brief: as §2
[26] = Drug uptake in bone of SCID mouse xenografted with human HT-29 cells at 0.37 MBq/mouse, iv measured at 72 hrs using 177Lu labelled compound by gamma counter analysis; assay type: ADME, organism-based, Bone element; settings: in vivo; method in brief: as §2
[27] = Drug uptake in SCID mouse xenografted with human HT-29 cells assessed as tumour retention level at 0.37 MBq/mouse, iv measured at 72 hrs using 177Lu labelled compound by gamma counter analysis; assay type: ADME, organism-based; settings: in vivo; method in brief: as §1
[28] = Octanol-PBS buffer distribution coefficient, log D of 177Lu labelled compound at pH 7.4 by radiometric analysis; assay type: physicochemical
Method in brief: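 177Lu conjugate partitioned between 1-octanol and PBS pH 7.4. 100 μL aliquots from each layer were gamma counted, and LogD7.4 was calculated from the counts.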

[29] = Drug uptake in heart of SCID mouse xenografted with human HT-29 cells at 0.37 MBq/mouse, iv measured at 72 hrs using 177Lu labelled compound by gamma counter analysis; assay type: ADME, organism-based; settings: in vivo; method in brief: as §2

| SMILES | Drug excretion [1] [%ID] | Drug uptake [2] [% ID/g] | Drug uptake [3] [% ID/g] | Drug uptake [4] [% ID/g] | Drug uptake [5] [% ID/g] | Drug uptake [6] [% ID/g] | Drug uptake [7] [% ID/g] | Drug uptake [8] [% ID/g] | Drug uptake [9] [% ID/g] | Drug uptake [10] [% ID/g] | Drug uptake [11] [% ID/g] | Drug uptake [12] [% ID/g] | Drug uptake [13] [% ID/g] | Drug uptake [14] [% ID/g] | Drug uptake [15] [% ID/g] | Drug uptake [16] [% ID/g] | Drug uptake [17] [% ID/g] | Drug excretion [18] [%ID] | Drug uptake [19] [% ID/g] | Drug uptake [20] [% ID/g] | further results |
| --- | --- | --- | --- | --- | --- | --- | --- | --- | --- | --- | --- | --- | --- | --- | --- | --- | --- | --- | --- | --- | --- |
| Cc1cc(O)cc(C)c1C[C@H](NC(=O)[C@@H]1CCCN1C(=O)[C@H](CCCNC(=N)N)NC(=O)[C@H](CCCNC(=N)N)N(C)C(=O)[C@@H]1CCCN1C(=O)[C@H](CCCCN)NC(=O)[C@@H](CO)NC(=O)[C@@H](CO)NC(=O)[C@@H](CO)NC(=O)[C@H](Cc1cn(CCNC(=O)[C@H](CCCNC(=N)N)NC(=O)[C@H](CC(C)C)NC(=O)CCC(=O)O)nn1)NC(=O)CN1CCN(CC(=O)O)CCN(CC(=O)O)CCN(CC(=O)O)CC1)C(=O)N[C@H](C(=O)N[C@@H](CC(C)C)C(=O)O)C(C)(C)C | 75 | 0.01 | 0.37 | 0.12 | 2.9 | 1 | 57 | 0.04 | 0.18 | 0.01 | 0.02 | 0.11 | 0.4 | 5.6 | 0.15 | 1.6 | 0.15 | 84.7 | 0.26 | 0.08 | Drug uptake [21]: 0.8 % ID/g; Drug uptake [22]: 1.07 % ID/g; Drug uptake [23]: 0.36 % ID/g; Drug uptake [24]: 15 % ID/g; Drug uptake [25]: 0.01 % ID/g; Drug uptake [26]: 0.12 % ID/g; Drug uptake [27]: 2.6 % ID/g; logD [28]: -3.51 |
| Cc1cc(O)cc(C)c1C[C@H](NC(=O)[C@@H]1CCCN1C(=O)[C@H](CCCNC(=N)N)NC(=O)[C@H](CCCNC(=N)N)N(C)C(=O)[C@@H]1CCCN1C(=O)[C@H](CCCCN)NC(=O)[C@@H](CO)NC(=O)[C@@H](CO)NC(=O)[C@@H](CO)NC(=O)[C@H](Cc1cn(CCNC(=O)[C@H](CCCNC(=N)N)NC(=O)[C@H](CC(C)C)NC(=O)C2OC2C(=O)O)nn1)NC(=O)CN1CCN(CC(=O)O)CCN(CC(=O)O)CCN(CC(=O)O)CC1)C(=O)N[C@H](C(=O)N[C@@H](CC(C)C)C(=O)O)C(C)(C)C (some centres not stated) | 70 | 0.02 | 0.53 | 0.19 | 3.5 | 1.2 | 67 | 0.09 | 0.8 | 0.08 | 0.01 | 0.18 | 0.73 | 6.4 | 0.33 | 1.7 | 1.1 | 69 | 0.67 | 0.21 | Drug uptake [29]: 0.04 % ID/g; Drug uptake [21]: 1.9 % ID/g; Drug uptake [22]: 2.3 % ID/g; Drug uptake [23]: 0.73 % ID/g; Drug uptake [24]: 46 % ID/g; Drug uptake [25]: 0.03 % ID/g; Drug uptake [26]: 0.6 % ID/g; Drug uptake [27]: 3.9 % ID/g; logD [28]: -3.78 |

Source: ChEMBL document CHEMBL4350999, “Enhanced tumor retention of NTSR1-targeted agents by employing a hydrophilic cysteine cathepsin inhibitor” (Eur J Med Chem, 2019)
